TRPC6 inhibitor: mouse TRPC6 channel inhibitors, primary screen, cell-based, HEK293, membrane potential dye; actives 1.1% (n = 310,000); ACh-evoked depolarization; hits give low values; Short transient receptor potential channel 6 (Mus musculus), Q61143; B-score at 10 µM;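 active means B-score under library mean minus 3 SD, initial fluorescence not abnormally high, positive integrated signal ratio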;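 further: B-score derived from integrated fluorescence ratio over the kinetic read; more negative B-score means stronger inhibition of depolarization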
TRPC4 act: activators of mouse TRPC4 channel, primary screen, Fluo4 calcium, HEK293 TRPC4beta/mu-opioid cells. Short transient receptor potential channel 4 (Mus musculus), Q9QUQ5. Fluo4 calcium fluorescence; hits give high values. B-score at 10 µM. actives 0.49% (n = 310,000);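 active means B-score above 5 SD of library B-scores, and initial fluorescence ratio not above library mean plus 5 SD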;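 further: positive B-score marks a calcium rise read as TRPC4 activation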
Target sequence (Q9QUQ5 whole entry, looked up): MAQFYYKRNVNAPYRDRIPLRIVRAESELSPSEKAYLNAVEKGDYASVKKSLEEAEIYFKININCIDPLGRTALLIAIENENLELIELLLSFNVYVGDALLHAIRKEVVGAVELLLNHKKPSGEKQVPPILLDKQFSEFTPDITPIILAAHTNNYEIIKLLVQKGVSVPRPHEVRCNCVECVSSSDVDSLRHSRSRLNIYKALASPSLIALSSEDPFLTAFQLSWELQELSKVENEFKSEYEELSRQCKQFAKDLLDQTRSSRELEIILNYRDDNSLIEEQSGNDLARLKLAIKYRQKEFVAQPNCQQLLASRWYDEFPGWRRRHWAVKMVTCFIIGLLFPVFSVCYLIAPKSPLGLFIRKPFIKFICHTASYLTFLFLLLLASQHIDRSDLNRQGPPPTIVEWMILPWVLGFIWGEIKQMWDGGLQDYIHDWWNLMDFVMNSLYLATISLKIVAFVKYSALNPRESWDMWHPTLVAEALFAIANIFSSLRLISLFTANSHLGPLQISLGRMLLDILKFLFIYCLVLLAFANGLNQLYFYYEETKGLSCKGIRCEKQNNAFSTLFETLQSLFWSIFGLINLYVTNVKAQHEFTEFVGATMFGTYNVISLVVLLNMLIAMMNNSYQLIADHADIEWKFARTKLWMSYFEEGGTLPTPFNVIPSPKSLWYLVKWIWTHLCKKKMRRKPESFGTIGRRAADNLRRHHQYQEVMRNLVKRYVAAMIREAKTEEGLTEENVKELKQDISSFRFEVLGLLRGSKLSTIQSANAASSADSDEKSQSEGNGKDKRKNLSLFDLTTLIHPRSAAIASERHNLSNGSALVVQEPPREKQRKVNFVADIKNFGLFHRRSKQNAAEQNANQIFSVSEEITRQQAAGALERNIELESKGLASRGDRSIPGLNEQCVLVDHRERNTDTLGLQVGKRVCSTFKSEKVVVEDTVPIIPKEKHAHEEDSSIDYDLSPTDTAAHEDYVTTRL
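system = HEK293 cells stably co-expressing mouse TRPC4beta and mu-opioid receptor | schedule = Fluo4 dye loading 45 min at room temperature, 110 s recording | measure = B-scored integrated calcium fluorescence ratio | signal = Fluo4 calcium-sensitive dye fluorescence, kinetic, 1 Hz baseline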
TRPC4 inh: inhibitors of mouse TRPC4 channel, primary screen, Fluo4 calcium, HEK293 TRPC4beta/mu-opioid cells | actives 0.39% (n = 300,000) | B-score at 10 µM | DAMGO-evoked Fluo4 calcium flux; hits give low values | Short transient receptor potential channel 4 (Mus musculus), Q9QUQ5;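 active means B-score over 3 SD under the library average, no early fluorescence shift, positive overall ratio signal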
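Material: HEK293 cells with stable TRPC4beta plus mu-opioid receptor expression; probe or stimulus: DAMGO in two steps, submaximal then maximal; technique: Fluo4 calcium fluorescence by kinetic imaging, 5 s 1 Hz baseline; measure: integrated fluorescence ratio relative to baseline, converted to per-well B score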
TRPC6 act: mouse TRPC6 channel activators, primary screen, cell-based, HEK293, membrane potential dye; actives 0.13% (n = 310,000); B-score at 10 µM; AID 2550, 2010; HEK293-TRPC6 membrane potential dye fluorescence; hits give high values; Short transient receptor potential channel 6 (Mus musculus), Q61143;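 active means B-score of the integrated fluorescence ratio above library mean plus 3 SD, and starting fluorescence ratio within library mean plus 5 SD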;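 further: higher score means more depolarization so channel activation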
TRPC4 PAM: positive allosteric modulators of TRPC4, primary screen, cell-based, mouse TRPC4beta, HEK293 mu-opioid, Fluo-4 calcium. DAMGO EC20, Fluo-4 Ca2+ flux; hits give high values. B-score at 10 µM. actives 0.42% (n = 310,000);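 active means B-score of calcium response area above 5 SD of library B-scores, with initial fluorescence ratio within 5 SD of library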
TRPC4 spec 2: second check of whether TRPC6 inhibitors also affect mouse TRPC4. actives 42% (n = 920). HEK293 TRPC4/MOR, membrane potential dye fluorescence; channel activated by saturating DAMGO dose. shares compounds with TRPC6 inhibitor. inhibition, % at 10 µM. AID 2776;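 active means compounds whose fluorescence signal differed from control wells by over 3 SD, either direction, in both duplicate plates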
TRPC4 spec: mouse TRPC4 modulation by TRPC6 hits, confirmation, selectivity assay for TRPC6 inhibitor project, cell-based, HEK293 TRPC4/mu-opioid, membrane potential dye | membrane potential fluorescence | activity change, negative = inhibition, % at 10 µM | actives 61% (n = 920) | shares compounds with TRPC6 inhibitor;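 active means rise or fall in signal beyond 3 SD of buffer-only wells in both replicate plates, either sign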;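 further: integrated kinetic ratio of fluorescence range over baseline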
HEK293 MPD ctr 2-1: nonspecific membrane potential effects, parental HEK293, confirmation, counter-screen for TRPC6 inhibitor project, cell-based, second counter screen; parental HEK293 membrane potential dye fluorescence; maximal acetylcholine challenge after compound addition; shares compounds with TRPC6 inhibitor; actives 31% (n = 920); signal change vs control, % at 10 µM;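 active means membrane potential signal moving either way by over 3 SD of the maximum-effect control, in both duplicate plates, meaning non-specific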
HEK293 MPD ctr-1: membrane potential modulation in parental HEK293, confirmation, counter-screen for TRPC6 inhibitor project, cell-based; shares compounds with TRPC6 inhibitor; parental HEK293 membrane potential dye fluorescence; membrane potential signal change, % at 10 µM; actives 60% (n = 920); AID 2780, 2010;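 active means membrane potential signal shifting up or down by more than 3 SD of buffer-only wells, on both duplicate plates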
HEK293 MPD ctr-2: parental HEK293 membrane potential modulation, confirmation, counter-screen for TRPC6 modulator project, cell-based | shares compounds with TRPC6 inhibitor | membrane potential dye fluorescence | membrane potential signal change, % at 10 µM | actives 51% (n = 2,400) | AID 488924, 2010;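 active means membrane potential signal moves up or down beyond 5 SD from buffer-only wells, on both duplicate plates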
HEK293 MPD ctr 2-2: second counter-screen for TRPC6 modulators: effect in parental HEK293 cells | shares compounds with TRPC6 inhibitor | membrane potential dye fluorescence; after compound, maximal acetylcholine stimulation | inhibition, % at 10 µM | actives 14% (n = 2,400) | AID 488926;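 active means membrane potential signal drops by more than 5 SD from the mean control signal, in both duplicate plates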
TRPC4/MOR mod: TRPC4 modulation by TRPC6 hit compounds, confirmation, selectivity assay for TRPC6 modulator project, cell-based, HEK293 TRPC4/mu-opioid, membrane potential dye, mouse | shares compounds with TRPC6 inhibitor | membrane potential fluorescence | percent change from control (negative = decrease, positive = increase), % at 10 µM | actives 69% (n = 2,400) | AID 488927, 2010;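 active means membrane potential signal moved up or down beyond 5 SD of buffer control wells, in both duplicate plates, actives on both sides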
TRPC4/MOR inh 2: mouse TRPC4 off-target activity of TRPC6 modulators, second screen. shares compounds with TRPC6 inhibitor. HEK293 TRPC4/mu-opioid, membrane potential dye fluorescence; stimulated with maximal-effect DAMGO. inhibition, % at 10 µM. actives 55% (n = 2,400);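 active means drop in membrane potential signal beyond 5 SD of the control wells in both duplicate plates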;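 further: TRPC4 counter screen for TRPC6 hits run under conditions tuned for TRPC6 not TRPC4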
TRPC6 block conf: mouse TRPC6 channel inhibitors, confirmation, HEK293 cells, membrane potential dye, duplicate; shares compounds with TRPC6 inhibitor; ACh-evoked depolarization; inhibition, % at 10 µM; actives 43% (n = 3,300);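 active means fluorescence ratio falls more than 5 SD below the full-stimulation control mean, in both duplicate runs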;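 further: integrated fluorescence ratio of peak minus minimum over baseline after agonist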
TRPC6 act conf: mouse TRPC6 channel activators, confirmation, HEK293 cells, membrane potential dye, duplicate. HEK293-TRPC6 membrane potential dye fluorescence, FDSS. AID 488961, 2010. shares compounds with TRPC6 inhibitor. activation, % at 10 µM. actives 11% (n = 2,800);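 active means ratio signal rise beyond 5 SD above unstimulated control wells' mean, seen in both duplicate runs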
Of the large screens only hits and unclear results are named; the others gave an inactive call (follow-up assays come after a bar, where shown). Compounds with a hit are over-represented: about 2.3% of the library has one in this group of screens.

O=C(/C=C/c1cn(CC(O)CN2CCCCCC2)c2ccccc12)c1cccs1 (stereo not given)	TRPC6 inhibitor -6.1 | HEK293 MPD ctr-2 652% | HEK293 MPD ctr 2-2 inactive | TRPC4/MOR mod -21% | TRPC4/MOR inh 2 88% | TRPC6 block conf 62% | TRPC6 act conf inactive
CC(=O)c1ccc(Nc2cc(C)nc3c(C)cccc23)cc1	TRPC6 inhibitor -5.7 | HEK293 MPD ctr-2 -82% | HEK293 MPD ctr 2-2 64% | TRPC4/MOR mod -22% | TRPC4/MOR inh 2 54% | TRPC6 block conf inactive | TRPC6 act conf inactive
Cc1ccc(NC(=O)c2cc(NC(=O)c3ccco3)ccc2N2CCOCC2)cc1	none
O=C(CN1C(=O)COc2ccc(S(=O)(=O)N3CCCCC3)cc21)NCc1ccccc1Cl	none
C=CCn1c(=N)c(C(=O)NCCCOC)cc2c(=O)n3ccccc3nc21	none
CCOC(=O)N1CCN(C(=O)c2ccccc2Oc2ccccc2)CC1	TRPC6 inhibitor -6.14 | HEK293 MPD ctr-2 94.0% | HEK293 MPD ctr 2-2 inactive | TRPC4/MOR mod 26.0% | TRPC4/MOR inh 2 inactive | TRPC6 block conf 67.0%
O=C(NCC(=O)N1CCN(c2ccccc2O)CC1)c1cccs1	none
Cc1cc(N2CCCC2)nc2ccc(NC(=S)NCCCN3CCC(C)CC3)cc12	TRPC6 inhibitor -7.2 | TRPC4 spec 2 76% | TRPC4 spec -14% | HEK293 MPD ctr 2-1 18% | HEK293 MPD ctr-1 -192% | TRPC6 block conf inactive | TRPC6 act conf inactive
COc1ccccc1C1CCN(C(=O)c2ccccc2)CC1	none
CCOc1ccc(NC(=O)C2C(C(=O)O)C3(Cl)C(Cl)=C(Cl)C2(Cl)C3(Cl)Cl)cc1 (stereo not given)	TRPC6 act 13.2 | HEK293 MPD ctr-2 250.5% | HEK293 MPD ctr 2-2 inactive | TRPC4/MOR mod 33.0% | TRPC4/MOR inh 2 inactive | TRPC6 block conf inactive | TRPC6 act conf 105.5%
CC1(C(=O)O)CCC(C(=O)Nc2ccc(F)cc2)C1(C)C (stereo not given)	none
N=c1c2ccccc2nnn1-c1ccc(C(F)(F)F)cc1	none
CN(C)/C=C1/C(=O)N(c2ccc([N+](=O)[O-])cc2)N=C1c1ccccc1	none
CN(C(=O)c1ccc2c(c1)OCO2)C1(C)CCS(=O)(=O)C1 (stereo not given)	none
CCOC(=O)c1c(N)sc(-c2ccccc2)c1C	none
COc1ccc(-n2cnnc2SCc2csc(-c3ccccc3)n2)cc1	TRPC6 inhibitor -5.2 | HEK293 MPD ctr-2 inactive | HEK293 MPD ctr 2-2 inactive | TRPC4/MOR mod 14% | TRPC4/MOR inh 2 inactive | TRPC6 block conf 43%
COc1cccc(CNC23CC4CC(CC(C4)C2)C3)c1OCc1ccccc1	TRPC6 inhibitor -7.85, TRPC6 act 15.3 | HEK293 MPD ctr-2 752.5% | HEK293 MPD ctr 2-2 inactive | TRPC4/MOR mod 147.0% | TRPC4/MOR inh 2 80.0% | TRPC6 block conf 77.5% | TRPC6 act conf 241.0%
Cn1nc([N+](=O)[O-])nc1N1CCN(c2ccc(F)cc2)CC1	TRPC6 inhibitor -7 | TRPC4 spec 2 inactive | TRPC4 spec inactive | HEK293 MPD ctr 2-1 inactive | HEK293 MPD ctr-1 inactive | TRPC6 block conf inactive | TRPC6 act conf inactive
OCCNCc1cc(Br)ccc1OCc1ccccc1	none
OC(C#CCN1CCCCC1)(c1ccccc1)c1ccccc1	TRPC6 inhibitor -7.5 | TRPC4 spec 2 inactive | TRPC4 spec 1.1% | HEK293 MPD ctr 2-1 -28% | HEK293 MPD ctr-1 2.4% | TRPC6 block conf 81% | TRPC6 act conf inactive
CCN(CC)CCn1c(NCc2ccco2)nc2ccccc21	none
COc1ccccc1N1CCN(C(=O)c2cc(-c3ccccc3O)on2)CC1	TRPC6 inhibitor -5.9 | HEK293 MPD ctr-2 inactive | HEK293 MPD ctr 2-2 inactive | TRPC4/MOR mod inactive | TRPC4/MOR inh 2 inactive | TRPC6 block conf inactive | TRPC6 act conf inactive
Cc1ccc(Cl)cc1NC(=O)CCC(=O)O	none
O=C(COc1ccc2ccccc2c1CN1CCOCC1)N1CCc2ccccc21	TRPC6 inhibitor -7.2 | TRPC4 spec 2 26% | TRPC4 spec inactive | HEK293 MPD ctr 2-1 inactive | HEK293 MPD ctr-1 1.3% | TRPC6 block conf 88% | TRPC6 act conf inactive

Screens as filed in PubChem.
